We go through one compound from ChEMBL document CHEMBL1671691 (Antimicrob Agents Chemother, 2010).

Assay [1] concerns Influenza A virus. The experiment in a line: Antiviral activity against adamantane-susceptible zanamivir-, oseltamivir-resistant Influenza A virus (A/Brazil/1633/2008(H1N1)) harboring neuraminidase Q136K mutant infected in MDCK cells assessed as inhibition of viral replication after 3 days by microscopic analysis using crystal violet stain. The format is functional, organism-based.

Assay [2] has as its system Influenza A virus. Kind of assay: Antiviral activity against oseltamivir-susceptible zanamivir-, adamantane-resistant Influenza A virus (A/Bethesda/956/2006(H3N2)) harboring neuraminidase R292K mutant and M2 S31N mutant infected in MDCK cells assessed as inhibition of viral replication after 3 days by microscopic analysis using crystal violet stain. It counts as functional, organism-based.

Assay [3] in a line: Antiviral activity against adamantane-, oseltamivir-, zanamivir-resistant Influenza B virus (B/Illinois/03/2008) harboring neuraminidase E119A mutant infected in MDCK cells assessed as inhibition of viral replication after 3 days by microscopic analysis using crystal violet stain. The format is functional, cell-based. The method in brief: (§1)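 Confluent MDCK-ATCC monolayers infected with virus diluted to give 15–45 plaques/well. Adsorption 1 h at 37°C without drug, then washed. Overlaid with 0.8% agarose in MEM containing drug plus TPCK-trypsin: 3 μg/ml for seasonal viruses, 2 μg/ml for 2009 A(H1N1). Incubated 3 days at 37°C, 5% CO2. Ethanol-fixed, crystal violet-stained, plaques counted. EC50 by curve fit; duplicates on three occasions, mean ± SD.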

The test system of assay [4] is Influenza A virus. The experiment in a line: Antiviral activity against Influenza A virus (A/Illinois/10/2009(H1N1)) harboring neuraminidase H275Y mutant infected in MDCK cells from Mill Hill assessed as inhibition of viral replication after 3 days by microscopic analysis using crystal violet stain. The format is functional.
Assay [5] deals with Influenza A virus. Kind of assay: Antiviral activity against adamantane-susceptible zanamivir-, oseltamivir-resistant Influenza A virus (A/Santiago/5248/2008(H1N1)) harboring neuraminidase D198E mutant infected in MDCK cells assessed as inhibition of viral replication after 3 days by microscopic analysis using crystal violet stain. It counts as functional, organism-based.
Assay [6] concerns Influenza A virus. Kind of assay: Antiviral activity against adamantane-resistant zanamivir-,oseltamivir-susceptible Influenza A virus (A/pdm/California/05/2009 (H1N1)) harboring M2 V28I, S31N mutant infected in MDCK cells assessed as inhibition of viral replication after 3 days by microscopic analysis using crystal violet stain. The format is functional, organism-based, Influenza A virus (A/California/05/2009(H1N1)).

Assay [7] deals with Influenza A virus. Kind of assay: Antiviral activity against 0.001 MOI adamantane-resistant zanamivir-,oseltamivir-susceptible Influenza A virus (A/pdm/Mexico/4604/2009(H1N1)) harboring M2 V28I, S31N mutant infected in MDCK cells assessed as determination of viral titer in cell culture at 1.6 uM after 24 hrs by immunofluorescence assay. The format is functional, organism-based. To be noted: Influenza A virus (A/Mexico/4604/2009(H1N1)). In outline: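 Focus inhibition assay: confluent MDCK monolayers infected at MOI ∼0.001–0.1. Adsorption 1 h at 4°C, washed twice, then DMEM with 2 μg/ml TPCK-trypsin and drug for 24 h at 37°C. Cells fixed in methanol/acetic acid at −20°C, immunostained with anti-NP monoclonals and FITC secondary, and foci counted. Supernatants also titrated by focus assay. Quadruplicate on two occasions.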

In assay [8] the test system is Influenza A virus. The experiment in a line: Antiviral activity against adamantane-resistant zanamivir-,oseltamivir-susceptible Influenza A virus (A/Wisconsin/16/2008(H1N1)) harboring neuraminidase H274Y mutant infected in MDCK cells assessed as inhibition of viral replication after 3 days by microscopic analysis using crystal violet stain. It counts as functional, organism-based. The method in brief:
as §1

The subject of assay [9] is Influenza A virus. Kind of assay: Antiviral activity against adamantane-resistant zanamivir-,oseltamivir-susceptible Influenza A virus (A/Florida/01/2009(H3N2)) harboring M2 S31N mutant infected in MDCK cells assessed as inhibition of viral replication after 3 days by microscopic analysis using crystal violet stain. It counts as functional, organism-based. The method in brief: as §1

In assay [10] the test system is Influenza A virus. The experiment in a line: Antiviral activity against adamantane-, zanamivir-susceptible oseltamivir-resistant Influenza A virus (A/Georgia/20/2006(H1N1)) harboring neuraminidase H274Y mutant infected in MDCK cells assessed as inhibition of viral replication after 3 days by microscopic analysis using crystal violet stain. It counts as functional, organism-based. In outline:
as §1

Assay [11] deals with Influenza A virus. The experiment in a line: Antiviral activity against oseltamivir-susceptible zanamivir-, adamantane-resistant Influenza A virus (A/Luhansk/18/2008(H1N1)) harboring neuraminidase H274Y mutant and M2 G34E mutant infected in MDCK cells assessed as inhibition of viral replication after 3 days by microscopic analysis using crystal violet stain. The format is functional, organism-based.

Assay [12] deals with Influenza A virus. Kind of assay: microbe, parasite or virus in culture. To be noted: (A/Wuhan/395/1995-like (H3N2)), MDCK, 72 h.
In assay [13] the test system is Influenza A virus. The experiment in a line: Antiviral activity against oseltamivir-susceptible zanamivir-, adamantane-resistant Influenza A virus (A/pdm/Illinois/10/2009(H1N1)) harboring M2 V28I, S31N mutant and neuraminidase H274Y mutant infected in MDCK cells assessed as inhibition of viral replication after 3 days by microscopic analysis using crystal violet stain. The format is functional, organism-based, (A/Illinois/10/2009(H1N1)).

The subject of assay [14] is Influenza A virus. The experiment in a line: Antiviral activity against oseltamivir-susceptible zanamivir-, adamantane-resistant Influenza A virus (A/Texas/12/2007 (clone)(H3N2)) harboring neuraminidase E119V mutant and harboring M2 S31N mutant infected in MDCK cells assessed as inhibition of viral replication after 3 days by microscopic analysis using crystal violet stain. It counts as functional, organism-based, Influenza A virus (A/Texas/12/2007(H3N2)). The method in brief:
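MDCK-ATCC confluent monolayers infected with pretitrated virus (15–45 plaques per well), 1 h adsorption at 37°C, 5% CO2, without drug. Inoculum removed, PBS wash, then 0.8% agarose overlay in MEM with drug and 3 μg/ml TPCK-trypsin. 3 days at 37°C, ethanol fixation, crystal violet stain, plaques counted. EC50 by curve fit, mean of three experiments in duplicate ± SD.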

In assay [15] the test system is Influenza A virus. Kind of assay: Antiviral activity against adamantane-resistant zanamivir-,oseltamivir-susceptible Influenza A virus (A/Washington/01/2007(H3N2)) harboring M2 S31N mutant infected in MDCK cells assessed as inhibition of viral replication after 3 days by microscopic analysis using crystal violet stain. It counts as functional, organism-based. In outline:
as §1

The nature of assay [16]: Antiviral activity against adamantane-resistant zanamivir-,oseltamivir-susceptible Influenza B virus (B/Illinois/47/2005) infected in MDCK cells assessed as inhibition of viral replication after 3 days by microscopic analysis using crystal violet stain. The format is functional, cell-based. As to conditions: 72 h.
Assay [17] has as its system Influenza A virus. The experiment in a line: Antiviral activity against oseltamivir-susceptible zanamivir-, adamantane-resistant Influenza A virus (A/Texas/12/2007 (clone)(H3N2)) harboring neuraminidase E119I mutant and harboring M2 S31N mutant infected in MDCK cells assessed as inhibition of viral replication after 3 days by microscopic analysis using crystal violet stain. It counts as functional, organism-based, Influenza A virus (A/Texas/12/2007(H3N2)).

The subject of assay [18] is Influenza A virus. The experiment in a line: Antiviral activity against adamantane-resistant zanamivir-,oseltamivir-susceptible Influenza A virus (A/New Hampshire/01/2009(H3N2)) harboring M2 S31N mutant infected in MDCK cells assessed as inhibition of viral replication after 3 days by microscopic analysis using crystal violet stain. It counts as functional, organism-based. The method in brief: as §1

For the next assay, the system named is Influenza B virus. The experiment in a line: microbe, parasite or virus in culture. To be noted: B/Memphis/20/96, MDCK, 72 h.
The subject of assay [19] is Influenza A virus. The experiment in a line: Antiviral activity against oseltamivir-susceptible zanamivir-, adamantane-resistant Influenza A virus (A/pdm/Washington/29/2009 (H1N1)) harboring M2 V28I, S31N mutant and neuraminidase H274Y mutant infected in MDCK cells assessed as inhibition of viral replication after 3 days by microscopic analysis using crystal violet stain. It counts as functional, organism-based, Influenza A virus (A/Washington/29/2009(H1N1)).

In assay [20] the test system is Influenza A virus. The experiment in a line: Antiviral activity against adamantane-resistant zanamivir-,oseltamivir-susceptible Influenza A virus (A/pdm/Mexico/4604/2009 (H1N1)) harboring M2 V28I, S31N mutant infected in MDCK cells assessed as inhibition of viral replication after 3 days by microscopic analysis using crystal violet stain. It counts as functional, organism-based, Influenza A virus (A/Mexico/4604/2009(H1N1)).

Active and inactive are the calls of the source. No cut-off for these calls is given here.

Take `NC(=O)c1nc(F)cnc1O` [FAVIPIRAVIR]: the EC50 in the assay on Influenza A virus [1] is 830 nM; with Influenza A virus [2], 1210 nM; in assay [3] it was 3000 nM; in the assay on Influenza A virus [5] it was 4700 nM; with Influenza A virus [6] it was 830 nM; with Influenza A virus [8], 2870 nM. Besides, the EC50 in the assay with Influenza A virus [9] is 450 nM; in the assay on Influenza A virus [10], 2550 nM; in the assay with Influenza A virus [11] it was 2930 nM; in the assay with Influenza A virus [12], 5990 nM; in the assay with Influenza A virus [13], 22500 nM; in the assay on Influenza A virus [14], 5220 nM. For the same compound, the EC50 with Influenza A virus [15] turned out to be 4460 nM; in assay [16], 4010 nM; with Influenza A virus [17] it was 3950 nM; in the assay with Influenza A virus [18], 4080 nM; with Influenza B virus it was 1210 nM; with Influenza A virus [19], 6620 nM. The EC50 with Influenza A virus [20] was 1210 nM. Further, the log10FFU in the assay with Influenza A virus [4] is listed as 5.03. The result with Influenza A virus [7] was Active.
